In ChEMBL document CHEMBL1153905, “Functionalized 3-benzylidene-indolin-2-ones: inducers of NAD(P)H-quinone oxidoreductase 1 (NQO1) with antiproliferative activity” (Bioorg Med Chem, 2009):

Legend:
CYP1A1 [1] = molecular target: T1, CYP1A1 (Mus musculus, UniProt P00184); assay: Induction of CYP1A1 activity in mouse Hepa-1c1c7 cells assessed as induction ratio at 0.1 uM after 48 hrs by EROD assay relative to control; format: ADME, cell-based
T1 sequence (P00184 whole entry): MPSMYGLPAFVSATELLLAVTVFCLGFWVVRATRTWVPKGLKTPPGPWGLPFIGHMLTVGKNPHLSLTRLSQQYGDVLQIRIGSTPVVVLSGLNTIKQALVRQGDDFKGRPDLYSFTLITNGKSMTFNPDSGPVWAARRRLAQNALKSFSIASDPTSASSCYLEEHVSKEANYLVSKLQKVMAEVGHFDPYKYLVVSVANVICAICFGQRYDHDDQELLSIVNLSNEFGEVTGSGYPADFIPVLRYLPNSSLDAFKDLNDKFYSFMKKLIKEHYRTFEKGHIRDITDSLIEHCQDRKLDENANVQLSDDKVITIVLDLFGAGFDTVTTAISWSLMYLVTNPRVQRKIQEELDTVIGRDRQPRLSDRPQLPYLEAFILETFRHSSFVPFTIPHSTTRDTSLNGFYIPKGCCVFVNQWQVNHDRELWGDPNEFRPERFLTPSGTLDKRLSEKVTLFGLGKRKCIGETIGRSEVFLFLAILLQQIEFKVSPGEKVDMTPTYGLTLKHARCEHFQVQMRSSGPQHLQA
Summary of the method: (§1)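 About 10,000 Hepa1c1c7 cells/well cultured 24 h, then compound (0.5% DMSO final) for 48 h, at roughly 4 × the concentration doubling NQO1 activity. After PBS wash, cells given 5 µM 7-ethoxyresorufin plus 2 mM salicylamide, 37 °C, 40 min; resorufin fluorescence ex 530/em 590 nm, corrected for compound fluorescence. Ratio = (treated − blank)/(DMSO control − blank); mean ± SD, n = 3.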

[2] = Cytotoxicity against mouse Hepa-1c1c7 cells after 48 hrs by MTT assay; format: cell-based; settings: hepa-1c1c7, 48 h
Summary of the method: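 Murine hepatoma cells in α-MEM with 10% heat- and charcoal-treated fetal calf serum, passages 6–17; MTT read-out as for the cancer lines but with 48 h compound exposure. Highest concentration tested 25 µM. IC50 from survival-versus-concentration curve; mean and SD, n = 3.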

[3] = molecular target: NAD(P)H dehydrogenase [quinone] 1 (Mus musculus) (UniProt Q64669); assay: Induction of NQO1 activity in mouse Hepa-1c1c7 cells assessed as induction ratio at 0.1 uM after 48 hrs by MTT assay relative to control; format: cell-based
Chain of NAD(P)H dehydrogenase [quinone] 1 (Mus musculus) (Q64669 whole entry): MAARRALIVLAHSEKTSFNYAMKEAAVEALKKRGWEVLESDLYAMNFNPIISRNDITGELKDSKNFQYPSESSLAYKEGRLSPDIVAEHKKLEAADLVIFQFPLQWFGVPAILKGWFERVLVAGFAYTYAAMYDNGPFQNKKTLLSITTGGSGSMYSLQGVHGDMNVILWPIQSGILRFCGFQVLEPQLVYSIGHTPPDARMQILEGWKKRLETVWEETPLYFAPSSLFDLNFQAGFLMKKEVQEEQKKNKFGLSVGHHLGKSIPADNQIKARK
Summary of the method: (§2)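 Hepa1c1c7 cells, 10,000 per well, 24 h, were then treated 48 h (DMSO ≤0.5%). Digitonin/EDTA lysates were assayed for menadione-dependent MTT-formazan formation using a G6P/G6PDH NADPH-generating mix with FAD at pH 7.4. The reaction ran 5 min, was stopped with dicoumarol, and read at A590. Degree of induction = (A test − blank)/(A control − blank). Ratios were read off the induction–concentration plot at the EROD test concentration.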

CYP1A1 [4] = molecular target: T1, CYP1A1; assay: Induction of CYP1A1 activity in mouse Hepa-1c1c7 cells assessed as induction ratio at 5 nM after 48 hrs by EROD assay relative to control; format: ADME, cell-based
Summary of the method: (§3)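 Hepa1c1c7 cells were seeded at 10,000 per well and grown 24 h. They were then exposed 48 h to compound (final DMSO 0.5% v/v) at about 4 × the NQO1 CD. After a PBS wash, cells got 5 µM 7-ethoxyresorufin plus 2 mM salicylamide in medium, 37 °C, 40 min. Resorufin was read at ex 530/em 590 nm, corrected for compound fluorescence. Ratio = (F treated − blank)/(F DMSO control − blank); mean ± SD, n = 3.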

[5] = Ratio of induction of NQO1 activity to induction of CYP1 activity in mouse Hepa-1c1c7 cells at 5 nM after 48 hrs
[6] = molecular target: NAD(P)H dehydrogenase [quinone] 1 (Mus musculus) (UniProt Q64669); assay: Induction of NQO1 activity in mouse Hepa-1c1c7 cells assessed as induction ratio at 5 nM after 48 hrs by MTT assay relative to control; format: cell-based; summary of the method: as §2
HCT-116 [7] = assay: Cell cycle arrest in human HCT116 cells released from G1 block assessed as accumulation at sub G1 phase at 15 uM after 24 hrs by flow cytometry; format: functional
[8] = Selectivity ratio of IC50 for human CCL186 cells to IC50 for human HCT116 cells; format: ADME, cell-based, HCT-116; settings: CCL186 cells and HCT116 cells, read-out: Ratio IC50
Summary of the method: (§4)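 MTT assay. MCF7 and CCL186 cells were grown in EMEM/10% FBS, HCT116 in McCoy's 5A/10% FBS. Seeding was 10,000 (MCF7), 4000 (HCT116) and 5000 (CCL186) cells per well, 24 h. Compound exposure was 72 h, DMSO ≤1% final. MTT 0.5 mg/ml for 3 h, formazan dissolved in DMSO, A590. IC50 came from sigmoidal survival curves, with 3 separate occasions per concentration. Ratio = IC50 CCL186 / IC50 of the cancer line.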

HCT-116 [9] = assay: Cell cycle arrest in human HCT116 cells released from G2 block assessed as accumulation at sub G1 phase at 15 uM after 24 hrs by flow cytometry; format: functional
HCT-116 [10] = assay: Cell cycle arrest in human HCT116 cells released from G2 block assessed as accumulation at G1 phase at 15 uM after 24 hrs by flow cytometry; format: functional
[11] = molecular target: NAD(P)H dehydrogenase [quinone] 1 (Mus musculus) (UniProt Q64669); assay: Induction of NQO1 activity in mouse Hepa-1c1c7 cells assessed as induction ratio at 7.5 uM after 48 hrs by MTT assay relative to control; format: cell-based; summary of the method: as §2
HCT-116 [12] = assay: Cell cycle arrest in human HCT116 cells released from G2 block assessed as accumulation at S phase at 15 uM after 24 hrs by flow cytometry; format: functional
HCT-116 [13] = assay: Cell cycle arrest in human HCT116 cells released from G1 block assessed as accumulation at G2/M phase at 15 uM after 24 hrs by flow cytometry; format: functional
HCT-116 [14] = assay: Cell cycle arrest in human HCT116 cells released from G1 block assessed as accumulation at S phase at 15 uM after 24 hrs by flow cytometry; format: functional
HCT-116 [15] = assay: Antiproliferative activity against human HCT116 cells after 72 hrs by MTT assay; format: functional, cell-based; settings: HCT-116, 72 h
Summary of the method: (§5)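 Cells seeded at 10,000 (MCF7), 4000 (HCT116) or 5000 (CCL186) per well and grown 24 h; MCF7 and CCL186 in EMEM with pyruvate, glutamine, 10% FBS; HCT116 in McCoy's 5A with 10% FBS. Compounds from DMSO stocks (≤1% DMSO final), 72 h exposure; MTT 0.5 mg/ml for 3 h, formazan in DMSO read at 590 nm. IC50 from sigmoidal survival curve, three separate occasions.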

HCT-116 [16] = assay: Cell cycle arrest in human HCT116 cells released from G1 block assessed as accumulation at G1 phase at 15 uM after 24 hrs by flow cytometry; format: functional
[17] = Antiproliferative activity against human CCL186 cells after 72 hrs by MTT assay; format: cell-based; settings: CCL186, 72 h; summary of the method: as §5
HCT-116 [18] = assay: Cell cycle arrest in human HCT116 cells released from G2 block assessed as accumulation at G2/M phase at 15 uM after 24 hrs by flow cytometry; format: functional
MCF7 [19] = assay: Selectivity ratio of IC50 for human CCL186 cells to IC50 for human MCF7 cells; summary of the method: as §4
CYP1A1 [20] = molecular target: T1, CYP1A1; assay: Induction of CYP1A1 activity in mouse Hepa-1c1c7 cells assessed as induction ratio at 7.5 uM after 48 hrs by EROD assay relative to control; format: ADME, cell-based; summary of the method: as §3
MCF7 [21] = assay: Antiproliferative activity against human MCF7 cells after 72 hrs by MTT assay; format: functional, cell-based; settings: MCF7, 72 h; summary of the method: as §5
CYP1A1 [22] = molecular target: T1, CYP1A1; assay: Induction of CYP1A1 activity in mouse Hepa-1c1c7 cells assessed as induction ratio at 1 uM after 48 hrs by EROD assay relative to control; format: ADME, cell-based; summary of the method: as §1
[23] = molecular target: NAD(P)H dehydrogenase [quinone] 1 (Mus musculus) (UniProt Q64669); assay: Induction of NQO1 activity in mouse Hepa-1c1c7 cells assessed as induction ratio at 1 uM after 48 hrs by MTT assay relative to control; format: cell-based; summary of the method: as §2
CYP1A1 [24] = molecular target: T1, CYP1A1; assay: Induction of CYP1A1 activity in mouse Hepa-1c1c7 cells assessed as induction ratio at 0.05 uM after 48 hrs by EROD assay relative to control; format: ADME, cell-based; summary of the method: as §1
[25] = molecular target: NAD(P)H dehydrogenase [quinone] 1 (Mus musculus) (UniProt Q64669); assay: Induction of NQO1 activity in mouse Hepa-1c1c7 cells assessed as induction ratio at 0.05 uM after 48 hrs by MTT assay relative to control; format: cell-based; summary of the method: as §2
[26] = molecular target: NAD(P)H dehydrogenase [quinone] 1 (Mus musculus) (UniProt Q64669); assay: Induction of NQO1 activity in mouse Hepa-1c1c7 cells assessed as drug level required to double basal enzyme activity after 48 hrs by MTT assay; format: cell-based
Summary of the method: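 Hepa1c1c7 cells were grown in α-MEM with charcoal-treated FCS, 10,000 per well, 24 h. Compound was given 48 h (DMSO ≤0.5%) over a 10–100-fold range below cytotoxic levels, up to 25 µM. Cells were lysed with digitonin/EDTA. NQO1 was assayed by menadione-driven MTT reduction (G6P/G6PDH/NADP, FAD, Tris pH 7.4), quenched with dicoumarol, A590. CD is the concentration doubling basal activity, taken from the induction–concentration plot; mean ± SD, n = 3.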

[27] = molecular target: NAD(P)H dehydrogenase [quinone] 1 (Mus musculus) (UniProt Q64669); assay: Induction of NQO1 activity in mouse Hepa-1c1c7 cells assessed as induction ratio at 10 uM after 48 hrs by MTT assay relative to control; format: cell-based; summary of the method: as §2
CYP1A1 [28] = molecular target: T1, CYP1A1; assay: Induction of CYP1A1 activity in mouse Hepa-1c1c7 cells assessed as induction ratio at 10 uM after 48 hrs by EROD assay relative to control; format: ADME, cell-based; summary of the method: as §1

SMILES | IC50 [2] | Activity (HCT-116 [7]) | selectivity ratio [8] | Activity (HCT-116 [9]) | Activity (HCT-116 [10]) | Activity (HCT-116 [12]) | Activity (HCT-116 [13]) | Activity (HCT-116 [14]) | IC50 (HCT-116 [15]) | Activity (HCT-116 [16]) | IC50 [17] | Activity (HCT-116 [18]) | Ratio IC50 (MCF7 [19]) | IC50 (MCF7 [21]) | also measured
O=C1Nc2ccccc2/C1=C\c1ccc(C(F)(F)F)cc1 | 12 µM | – | – | – | – | – | – | – | – | – | – | – | – | – | fold induction at 48 h, 0.1 µM (CYP1A1 [1]): 1.22; Ratio [3]: 2.74
O=C1Nc2cc(C(F)(F)F)ccc2/C1=C1\C(=O)Nc2ccc(Cl)cc21 | 9.8 µM | – | – | – | – | – | – | – | – | – | – | – | – | – | fold induction at 48 h, 0.005 µM (CYP1A1 [4]): 3.23; Ratio [5]: 0.92; Ratio [6]: 2.96
O=C1Nc2ccccc2/C1=C\c1cccc(Oc2ccccc2)c1 | 10.8 µM | 3.62% | 1.5 | 2.16% | 63.51% | 13.1% | 18.98% | 21.83% | 3.7 µM | 55.93% | 12.7 µM | 21.09% | 3.4 | 8.2 µM | Ratio [11]: 3.34; fold induction at 48 h, 7.5 µM (CYP1A1 [20]): 1.08
O=C1Nc2ccccc2/C1=C1\C(=O)Nc2ccc(Cl)cc21 | 20.5 µM | – | – | – | – | – | – | – | – | – | – | – | – | – | fold induction at 48 h, 0.005 µM (CYP1A1 [4]): 2.31; Ratio [5]: 1.05; Ratio [6]: 2.42
COc1ccc2c(c1)NC(=O)/C2=C/c1ccc(OC)c(O)c1 | 9.8 µM | 5.26% | 1.4 | 15.54% | 26.01% | 15.36% | 56.49% | 21.13% | 3.7 µM | 17.49% | 11.3 µM | 43.57% | 3.1 | 7.8 µM | fold induction at 48 h, 1 µM (CYP1A1 [22]): 1.05; Ratio [23]: 4.34
O=C1Nc2cc(Cl)ccc2/C1=C\c1cccc(C(F)(F)F)c1 | 1.1 µM | 12.39% | 0.9 | 10.62% | 53.47% | 8.05% | 15.13% | 7.1% | 3.8 µM | 65.55% | 6.6 µM | 28.39% | 1.7 | 7.5 µM | fold induction at 48 h, 0.05 µM (CYP1A1 [24]): 2.4; Ratio [25]: 5.2
C[S+]([O-])CCCCN=C=S (stereo not given) [SULFORAPHANE] | – | – | – | – | – | – | – | – | – | – | – | – | – | – | CD [26]: 0.26 µM; fold induction at 48 h, 1 µM (CYP1A1 [22]): 0.92; Ratio [23]: 3.89
O=C1Nc2ccccc2/C1=C\c1cc(O)ccc1O | > 25 µM | – | – | – | – | – | – | – | – | – | – | – | – | – | Ratio [27]: 7.69; fold induction at 48 h, 10 µM (CYP1A1 [28]): 2.87
